Source: ChEMBL document CHEMBL4665666, “Discovery and characterization of trypanocidal cysteine protease inhibitors from the 'malaria box'” (Eur J Med Chem, 2019)
Calls of active or inactive are those of the source. The rule behind the calls is not given here.

Columns and labels:
[1] = biological target: Rhodesain (Trypanosoma brucei rhodesiense) (UniProt Q95PM0); test: Inhibition of recombinant Trypanosoma brucei rhodesain expressed in Pichia pastoris at 10 uM using Z-FR-AMC as substrate and measured at 12 sec interval for 5 mins without preincubation by fluorimetric analysis relative to control
Summary of the method: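 Recombinant rhodesain or cruzain (1 nM) in 0.1 M sodium acetate pH 5.5, 0.01% Triton X-100, 1 mM β-mercaptoethanol. Compound at a single concentration, either without or after 10 min enzyme pre-incubation. Z-FR-AMC 2.5 µM, read at 340/440 nm every 12 s for 5 min. Inhibition is relative to DMSO, with E-64 as positive control. Done in duplicate (primary screen) or triplicate.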

Cruzipain [2] = biological target: T1, Cruzipain (Trypanosoma cruzi, UniProt P25779); test: Inhibition of recombinant Trypanosoma cruzi cruzain using Z-FR-AMC as substrate and measured at 12 sec interval for 5 mins without preincubation by fluorimetric analysis
Summary of the method: (§1)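 Cruzain (recombinant, 1 nM) in 0.1 M sodium acetate pH 5.5 with 0.01% Triton X-100 and 1 mM β-mercaptoethanol; Z-FR-AMC 2.5 µM, read at 340/440 nm every 12 s for 5 min, with or without 10 min enzyme–compound pre-incubation. […] For mechanism and Ki, 0.3–20.0 µM substrate and five inhibitor levels were used, with Lineweaver-Burk plots.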

Cruzipain [3] = biological target: T1, Cruzipain; test: Inhibition of recombinant Trypanosoma cruzi cruzain using Z-FR-AMC as substrate preincubated for 10 mins followed by substrate addition and measured at 12 sec interval for 5 mins by fluorimetric analysis; summary of the method: as §1
Rhodesain [4] = biological target: T2, Rhodesain (Trypanosoma brucei rhodesiense, UniProt Q95PM0); test: Inhibition of recombinant Trypanosoma brucei rhodesain expressed in Pichia pastoris using Z-FR-AMC as substrate preincubated for 10 mins followed by substrate addition and measured at 12 sec interval for 5 mins by fluorimetric analysis
Summary of the method: (§2)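 Rhodesain (1 nM) with Z-FR-AMC (2.5 µM) in 0.1 M sodium acetate pH 5.5, 0.01% Triton X-100, 1 mM β-mercaptoethanol, with or without 10 min enzyme-compound pre-incubation. Fluorescence read at 340/440 nm. IC50 by four-parameter nonlinear regression from at least six concentrations in triplicate, with at least two independent runs. Mean ± SEM reported.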

[5] = biological target: Cruzipain (Trypanosoma cruzi) (UniProt P25779); test: Inhibition of recombinant Trypanosoma cruzi cruzain at 100 uM preincubated with BSA for 5 mins followed by incubation with enzyme for 5 mins followed by substrate addition relative to control; details: time 10.0 min
Summary of the method: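 For BSA sensitivity, compound was held 5 min with BSA (2 mg/mL in 0.001% Triton X-100), then 5 min with 1 nM cruzain, before substrate was added and activity monitored. Parallel runs omitted BSA under otherwise identical conditions.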

Rhodesain [6] = biological target: T2, Rhodesain; test: Mixed inhibition of recombinant Trypanosoma brucei rhodesain expressed in Pichia pastoris by Lineweaver-Burk plot analysis
Summary of the method: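 Rhodesain rates were measured at six or more Z-FR-AMC levels (0.3–20.0 µM) and five inhibitor levels, in pH 5.5 acetate buffer with 0.01% Triton X-100 and 1 mM β-mercaptoethanol. Read at 340/440 nm. Mechanism and Ki come from Michaelis–Menten nonlinear fits and Lineweaver–Burk linear regression.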

cathepsin S = cathepsin S (Homo sapiens, UniProt P25774); test: Inhibition of recombinant human cathepsin S expressed in Escherichia coli at 100 uM using Z-VVR-AMC as substrate and measured after 15 mins without preincubation by microplate reader based assay relative to control; details: probe Z-VVR-AMC
Summary of the method: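 Run with or without 5 min compound–enzyme pre-incubation. AMC fluorescence at 380/460 nm over 15 min. Inhibition relative to DMSO (2% final); E64 1 µM as positive control. Two independent experiments, each in triplicate.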

Rhodesain [7] = biological target: T2, Rhodesain; test: Inhibition of recombinant Trypanosoma brucei rhodesain expressed in Pichia pastoris using Z-FR-AMC as substrate and measured at 12 sec interval for 5 mins without preincubation by fluorimetric analysis; summary of the method: as §2
Cruzipain [8] = biological target: T1, Cruzipain; test: Competitive inhibition of recombinant Trypanosoma cruzi cruzain by Lineweaver-Burk plot analysis; summary of the method: as §1
[9] = tested on: Trypanosoma brucei brucei; test: Trypanocidal activity against Trypanosoma brucei brucei Squib 427 assessed as reduction in parasite viability; format: functional, organism-based
Trypanosoma cruzi [10] = test: Trypanocidal activity against Trypanosoma cruzi Y strain trypomastigotes infected in C57BL/6 mouse peritoneal macrophage assessed as reduction in number of trypomastigotes release and measured after day 3 to day 11 post-infection by Neubauer chamber method; format: functional, organism-based; details: time 11.0 day
Summary of the method: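 Thioglycolate-elicited peritoneal macrophages from female C57BL/6 mice, 2 × 10^5/well, infected 2 h at 37°C with Y strain trypomastigotes at 5:1 (parasite:cell) and washed. They were then held with compound (3.125–50 µM) or IFN-γ 100 ng/mL. Trypomastigotes released into the supernatant were counted in a Neubauer chamber at several days after infection. Three independent experiments, each in triplicate.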

Peritoneal macrophage [11] = test: Cytotoxicity against C57BL/6 mouse peritoneal macrophages assessed as reduction in cell viability at 3.125 uM measured after 24 hrs by LDH release assay; format: cell-based
Summary of the method: (§3)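 Thioglycolate-elicited peritoneal macrophages from female C57BL/6 mice, 2 × 10^5/well, infected or not with T. cruzi Y trypomastigotes (5:1, 2 h). Either the cells got 3.125–50 µM compound or IFN-γ 100 ng/mL, or the parasites were pre-treated 1 h at 3.125 µM. LDH in supernatant measured at 24 h. Three experiments in triplicate.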

Trypanosoma cruzi [12] = test: Trypanocidal activity against Trypanosoma cruzi Y strain trypomastigotes pretreated with compound at 3.125 uM infected in macrophage assessed as reduction in number of trypomastigotes release measured after 7 days by Neubauer chamber method; format: functional, Peritoneal macrophage; parameters: scale not given: the % may be the effect or the level left; details: time 7 day
Summary of the method: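 Y strain trypomastigotes (1×10^6/mL) were incubated 1 h at 37°C in RPMIc with compound at 3.125 µM or medium alone. They were then pelleted, recounted and used to infect C57BL/6 peritoneal macrophages at 5:1 (parasite:cell) for 2 h. Trypomastigotes released into the supernatant were counted in a Neubauer chamber at 5, 7, 9 and 11 days. Three independent experiments, each in triplicate.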

Peritoneal macrophage [13] = test: Cytotoxicity against C57BL/6 mouse peritoneal macrophage cells infected with 3.125 uM compound pretreated trypomastigotes and measured after 24 hrs by LDH release assay; format: cell-based; summary of the method: as §3
Peritoneal macrophage [14] = test: Effect on nitric oxide production in Trypanosoma cruzi Y strain trypomastigotes infected in C57BL/6 mouse peritoneal macrophage measured after 11 days by Griess reagent based assay; format: functional, tissue-based; details: time 11.0 day
Summary of the method: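 Peritoneal macrophages from C57BL/6 mice, infected with T. cruzi Y trypomastigotes at 5:1 for 2 h and/or stimulated with compound or IFN-γ. Supernatant taken 11 days later and mixed with Griess reagent for 10 min. Absorbance read at 540 nm to give nitrite. Three independent experiments in triplicate.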

T1 sequence (P25779 whole entry): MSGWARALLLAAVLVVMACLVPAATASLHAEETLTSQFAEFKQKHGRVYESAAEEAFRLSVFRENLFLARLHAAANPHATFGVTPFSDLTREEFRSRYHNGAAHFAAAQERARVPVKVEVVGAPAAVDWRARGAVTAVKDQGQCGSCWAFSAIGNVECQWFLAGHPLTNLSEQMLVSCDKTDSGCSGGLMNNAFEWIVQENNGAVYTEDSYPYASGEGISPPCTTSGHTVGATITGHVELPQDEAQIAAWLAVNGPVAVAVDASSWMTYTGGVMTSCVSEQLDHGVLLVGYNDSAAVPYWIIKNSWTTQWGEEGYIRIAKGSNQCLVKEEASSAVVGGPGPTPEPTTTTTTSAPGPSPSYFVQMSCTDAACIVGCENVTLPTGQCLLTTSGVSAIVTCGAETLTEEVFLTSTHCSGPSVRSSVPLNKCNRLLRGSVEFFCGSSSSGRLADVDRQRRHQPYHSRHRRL
T2 sequence (Q95PM0 whole entry): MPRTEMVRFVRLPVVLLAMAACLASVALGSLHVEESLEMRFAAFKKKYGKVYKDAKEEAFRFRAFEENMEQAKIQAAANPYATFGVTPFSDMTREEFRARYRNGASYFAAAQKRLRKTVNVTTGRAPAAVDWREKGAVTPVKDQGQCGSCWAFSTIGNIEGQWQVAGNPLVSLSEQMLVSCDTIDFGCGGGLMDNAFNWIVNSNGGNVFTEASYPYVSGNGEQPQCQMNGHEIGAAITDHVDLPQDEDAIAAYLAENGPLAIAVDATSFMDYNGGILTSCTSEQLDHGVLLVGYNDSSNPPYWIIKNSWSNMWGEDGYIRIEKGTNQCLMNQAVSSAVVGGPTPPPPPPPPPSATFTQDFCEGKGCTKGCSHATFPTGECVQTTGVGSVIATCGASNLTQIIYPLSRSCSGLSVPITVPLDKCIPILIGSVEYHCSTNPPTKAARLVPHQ
cathepsin S, sequence (P25774 whole entry): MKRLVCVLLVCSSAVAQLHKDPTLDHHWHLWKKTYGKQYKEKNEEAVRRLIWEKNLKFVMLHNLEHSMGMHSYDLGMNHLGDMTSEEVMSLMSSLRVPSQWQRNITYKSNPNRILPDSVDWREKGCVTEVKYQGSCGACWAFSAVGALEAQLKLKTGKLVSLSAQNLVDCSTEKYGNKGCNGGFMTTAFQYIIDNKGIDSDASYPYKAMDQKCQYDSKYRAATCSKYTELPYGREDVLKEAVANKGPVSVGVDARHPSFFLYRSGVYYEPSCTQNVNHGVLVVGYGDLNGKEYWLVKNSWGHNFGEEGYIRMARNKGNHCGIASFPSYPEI
Cruzipain (Trypanosoma cruzi), sequence (P25779 123-467 limits assumed): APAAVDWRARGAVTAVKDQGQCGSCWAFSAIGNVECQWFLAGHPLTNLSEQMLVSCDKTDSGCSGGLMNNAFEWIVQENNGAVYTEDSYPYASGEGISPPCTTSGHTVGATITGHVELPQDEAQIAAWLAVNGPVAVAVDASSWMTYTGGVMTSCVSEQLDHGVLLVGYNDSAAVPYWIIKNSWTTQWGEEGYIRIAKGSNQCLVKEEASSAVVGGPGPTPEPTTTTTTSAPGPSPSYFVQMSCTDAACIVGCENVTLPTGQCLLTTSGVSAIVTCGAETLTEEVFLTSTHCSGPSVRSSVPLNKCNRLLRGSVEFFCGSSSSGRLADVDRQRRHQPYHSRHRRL
Rhodesain (Trypanosoma brucei rhodesiense), sequence (Q95PM0 1-450): as the sequence (Q95PM0 whole entry) above

| Structure (SMILES) | inhibition [1] [%] | IC50 (Cruzipain [2]) [µM] | IC50 (Cruzipain [3]) [µM] | IC50 (Rhodesain [4]) [µM] | inhibition [5] [%] | Ki (Rhodesain [6]) [µM] | inhibition at 0.25 h, 100 µM (cathepsin S) [%] | IC50 (Rhodesain [7]) [µM] | Ki (Cruzipain [8]) [µM] | IC50 [9] [µM] | Activity (Trypanosoma cruzi [10]) | Activity (Peritoneal macrophage [11]) | Activity (Trypanosoma cruzi [12]) [%] | Activity (Peritoneal macrophage [13]) [%] | Activity (Peritoneal macrophage [14]) |
| --- | --- | --- | --- | --- | --- | --- | --- | --- | --- | --- | --- | --- | --- | --- | --- |
| Cn1c(=O)n(C)c2cc(CNCCNc3ccnc4cc(Cl)ccc34)ccc21 | 10 | 145 | 51 | 38 | 87.8 | 10 | 4.7 | – | – | – | – | – | – | – | – |
| Cl.Cl.Clc1cc(Br)ccc1-c1ccc(CNCC2CCNCC2)o1 | 10 | 26 | – | – | 90.1 | – | 27.1 | 53 | 3 | 0.1 | Dose-dependent effect | Non-Toxic | 60 | 30 | inactive |
